Laboratory results: the M2OR odorant receptor database

These molecules were tested against T1, OR1G1 (Homo sapiens) (UniProt P47890). Settings: stereoisomer not certain.
T1 sequence (whole entry): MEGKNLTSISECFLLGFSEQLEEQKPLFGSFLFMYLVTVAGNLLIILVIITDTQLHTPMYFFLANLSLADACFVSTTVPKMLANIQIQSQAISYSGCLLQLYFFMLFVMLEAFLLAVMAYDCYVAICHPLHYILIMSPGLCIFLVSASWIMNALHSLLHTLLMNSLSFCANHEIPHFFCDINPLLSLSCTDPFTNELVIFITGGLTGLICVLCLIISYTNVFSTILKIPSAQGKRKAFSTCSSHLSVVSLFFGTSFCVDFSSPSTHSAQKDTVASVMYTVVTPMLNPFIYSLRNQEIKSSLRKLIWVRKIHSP
How it was run: (§1)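 Assay methods differ from source to source, frequently being transient luciferase assays in mammalian cell lines. For each receptor–molecule pair, the label responsive (active) applies when the original authors judged the measured signal statistically different from baseline, and non-responsive (inactive) applies otherwise.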
For `OCc1ccccc1`, the “odorant receptor agonist call” value was “active”.
For `CC(=O)C=CC1=C(C)CCCC1(C)C`, the “odorant receptor agonist call” value was “inactive”.
With `CCCCCCCCC(=O)OCC` the “odorant receptor agonist call” value was “active”.
For `Cc1ccc(C(C)C)cc1O`, the “odorant receptor agonist call” value was “inactive”.
With `CC=CC(=O)C1C(C)=CCCC1(C)C` (stereo not drawn) the “odorant receptor agonist call” value was “inactive”.
`CC(C)CCCC(C)(C)O` was tested, and the “odorant receptor agonist call” value was “inactive”.
With `CCCCCCCC(C)=O` the “odorant receptor agonist call” value was “active”.
In the case of `CCCCCCCCC(OC(C)=O)OC(C)=O`, the “odorant receptor agonist call” value is reported as “active”.
`CCCCCC1C(=O)CCC1CC(=O)OC` (stereo not drawn) was tested, and the “odorant receptor agonist call” value was “active”.
`CC1=CCC2CC1C2(C)C` (stereo not drawn) was tested, and the “odorant receptor agonist call” value was “inactive”.
For `COC1CC2CC1C1CC(C=O)CC21` (stereo not drawn), the “odorant receptor agonist call” value was “inactive”.
With `CC(CC=O)c1ccc(C(C)(C)C)cc1` (stereo not drawn) the “odorant receptor agonist call” value was “inactive”.
With `Cc1cnccn1` the “odorant receptor agonist call” value was “active”.
In the case of `CC(C)(C)C1CCCCC1OCCCCO` (stereo not drawn), the “odorant receptor agonist call” value is reported as “inactive”.
`CCCCCCCO` was tested, and the “odorant receptor agonist call” value was “active”.
In the case of `C=CC(C)(O)CCC=C(C)CCC=C(C)C` (stereo not drawn), the “odorant receptor agonist call” value is reported as “inactive”.
With `CCCCC1CCC(=O)O1` (stereo not drawn) the “odorant receptor agonist call” value was “inactive”.
For `COc1ccc(C)cc1`, the “odorant receptor agonist call” value was “inactive”.
`c1ccc2scnc2c1` was tested, and the “odorant receptor agonist call” value was “active”.
With `CCC=C(C)C(O)CCCCC` (stereo not drawn) the “odorant receptor agonist call” value was “inactive”.
With `CCCCCCC(=O)CC` the “odorant receptor agonist call” value was “active”.
For `C=CCOC(=O)COCCC(C)C`, the “odorant receptor agonist call” value was “inactive”.
With `CC(=O)OCc1ccccc1` the “odorant receptor agonist call” value was “inactive”.
`CCCCCC1COCCC1OC(C)=O` (stereo not drawn) was tested, and the “odorant receptor agonist call” value was “inactive”.
For `CC(=O)C(C)O` (stereo not drawn), the “odorant receptor agonist call” value was “active”.
For `CC(C)=CCCC(C)CC=O` (stereo not drawn), the “odorant receptor agonist call” value was “active”.
For `CCC(=O)C=CC1C(C)=CCCC1(C)C` (stereo not drawn), the “odorant receptor agonist call” value was “inactive”.
For `C=CC(C)(CCC=C(C)C)OC(C)=O` (stereo not drawn), the “odorant receptor agonist call” value was “inactive”.
`CC1CC(C)(c2ccccc2)CO1` (stereo not drawn) was tested, and the “odorant receptor agonist call” value was “inactive”.
In the case of `CC(C)=CCCC(C)=CCO`, the “odorant receptor agonist call” value is reported as “active”.
With `CCOC(=O)CC1(C)OCCO1` the “odorant receptor agonist call” value was “inactive”.

The molecules below were run against T2, OR1L3 (Homo sapiens) (UniProt Q8NH93). Settings: stereoisomer not certain.
T2 sequence (whole entry): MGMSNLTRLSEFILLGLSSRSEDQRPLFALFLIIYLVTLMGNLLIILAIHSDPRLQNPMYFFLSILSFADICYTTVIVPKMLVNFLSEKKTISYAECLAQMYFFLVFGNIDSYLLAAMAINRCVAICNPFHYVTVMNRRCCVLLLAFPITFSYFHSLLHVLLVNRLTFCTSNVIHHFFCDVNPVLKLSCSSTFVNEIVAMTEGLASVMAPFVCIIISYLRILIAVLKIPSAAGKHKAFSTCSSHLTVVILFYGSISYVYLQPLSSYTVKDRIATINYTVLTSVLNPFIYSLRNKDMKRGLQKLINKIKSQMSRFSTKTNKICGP
How it was run: as §1
With `OCc1ccccc1` the “odorant receptor agonist call” value was “inactive”.
With `CC(=O)C=CC1=C(C)CCCC1(C)C` the “odorant receptor agonist call” value was “inactive”.
For `Cc1ccc(C(C)C)cc1O`, the “odorant receptor agonist call” value was “inactive”.
In the case of `CC=CC(=O)C1C(C)=CCCC1(C)C` (stereo not drawn), the “odorant receptor agonist call” value is reported as “active”.
`CC(C)CCCC(C)(C)O` was tested, and the “odorant receptor agonist call” value was “inactive”.
`CCc1ccc(CC(C)(C)C=O)cc1` was tested, and the “odorant receptor agonist call” value was “inactive”.
With `CCCCCCCCC(OC(C)=O)OC(C)=O` the “odorant receptor agonist call” value was “inactive”.
In the case of `CCCC(C)C(=O)OCC` (stereo not drawn), the “odorant receptor agonist call” value is reported as “inactive”.
In the case of `CCCCCC1C(=O)CCC1CC(=O)OC` (stereo not drawn), the “odorant receptor agonist call” value is reported as “inactive”.
With `CC1=CCC2CC1C2(C)C` (stereo not drawn) the “odorant receptor agonist call” value was “inactive”.
In the case of `COC1CC2CC1C1CC(C=O)CC21` (stereo not drawn), the “odorant receptor agonist call” value is reported as “inactive”.
For `CC(CC=O)c1ccc(C(C)(C)C)cc1` (stereo not drawn), the “odorant receptor agonist call” value was “inactive”.
With `CC(C)(C)C1CCCCC1OCCCCO` (stereo not drawn) the “odorant receptor agonist call” value was “inactive”.
`C=CC(C)(O)CCC=C(C)CCC=C(C)C` (stereo not drawn) was tested, and the “odorant receptor agonist call” value was “inactive”.
`CCCCC1CCC(=O)O1` (stereo not drawn) was tested, and the “odorant receptor agonist call” value was “inactive”.
With `COc1ccc(C)cc1` the “odorant receptor agonist call” value was “inactive”.
In the case of `CCC=C(C)C(O)CCCCC` (stereo not drawn), the “odorant receptor agonist call” value is reported as “inactive”.
`C=CCOC(=O)COCCC(C)C` was tested, and the “odorant receptor agonist call” value was “inactive”.
With `Cc1occc(=O)c1OC(=O)C(C)C` the “odorant receptor agonist call” value was “inactive”.
In the case of `CC(=O)OCc1ccccc1`, the “odorant receptor agonist call” value is reported as “inactive”.
With `CCCCCC1COCCC1OC(C)=O` (stereo not drawn) the “odorant receptor agonist call” value was “inactive”.
`CC(C)=CCCC(C)CC=O` (stereo not drawn) was tested, and the “odorant receptor agonist call” value was “inactive”.
For `CCC(=O)C=CC1C(C)=CCCC1(C)C` (stereo not drawn), the “odorant receptor agonist call” value was “inactive”.
For `C=CC(C)(CCC=C(C)C)OC(C)=O` (stereo not drawn), the “odorant receptor agonist call” value was “inactive”.
With `CC1CC(C)(c2ccccc2)CO1` (stereo not drawn) the “odorant receptor agonist call” value was “inactive”.
For `CC(C)=CCCC(C)=CCO`, the “odorant receptor agonist call” value was “inactive”.
For `CCOC(=O)CC1(C)OCCO1`, the “odorant receptor agonist call” value was “inactive”.
